From ChEMBL document CHEMBL2203053, “DNA binding acridine-thiazolidinone agents affecting intracellular glutathione” (Bioorg Med Chem, 2012)
pIC50: −log10 of the molar value. Activity calls are given as the source filed them. The calls are words filed in the database; no cut-off is given here.

Tests used:
A2780 [1] = assay: Cytotoxicity against human A2780 cells after 48 hrs by MTT assay; type: functional, cell-based; conditions: A2780, 48 h
Method in brief: (§1)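 HL-60, L1210 and A2780 cells were grown in RPMI 1640 with 10% FBS, penicillin and streptomycin at 37 °C, 5% CO₂; HL-60 and A2780 medium also had 2 mM glutamine. Cells were exposed to 0–30 µM for 48 or 72 h. Viability was read by MTT microculture tetrazolium assay and IC50 was determined.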

HL-60 [2] = assay: Cytotoxicity against human HL60 cells after 72 hrs by MTT assay; type: functional, cell-based; conditions: HL-60, 72 h; method in brief: as §1
Nucleic Acid [3] = assay: Ratio of acridine orange K to compound K for calf thymus DNA by spectrofluorimetry based McGhee von Hippel method; type: nucleic-acid assay; conditions: Bos taurus
[4] = Binding affinity to NAC assessed as second order rate constant at 1 mM at pH 6 after 10 mins by UV-visible spectrophotometry
Method in brief: (§2)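 Reaction with N-acetyl-L-cysteine was run in 100 mM Tris/HCl containing 50% DMSO at 25 °C, with final 2c at 20 µM and NAC at 1 mM. pH was 6.0, 6.5 or 7.0. Spectral change was monitored by UV–vis, with the mixture held 10 min. Second-order rate constants k2 (M⁻¹ s⁻¹) are reported.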

L1210 [5] = assay: Cytotoxicity against mouse L1210 cells after 48 hrs by MTT assay; type: functional, cell-based; conditions: L1210, 48 h; method in brief: as §1
HL-60 [6] = assay: Drug uptake in human HL60 cells at 10 uM after 10 to 60 mins by RP-HPLC analysis; type: ADME, cell-based; conditions: hl-60, 10 µM
Method in brief: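 HL-60 cells (2 × 10⁶/mL) were exposed to 10 µM for 10 or 60 min, washed twice in PBS and extracted with methanol (1 h, 4 °C). Extract was centrifuged at 6700 × g and injected (20 µL) onto a C18 RP-HPLC column. Mobile phase was methanol/50 mM ammonium formate 80:20, pH 4.5, at 0.5 mL/min and 25 °C, with detection at 370 nm.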

HL-60 [7] = assay: Induction of oxidative stress in BSO pretreated human HL60 cells assessed as superoxide production at 5 uM treated 6 hrs after BSO addition measured after 1 hr by DHE dye fluorescence microscopy; type: functional, cell-based
Method in brief: (§3)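 HL-60 cells (4 × 10⁵) were cultured 24 h at 37 °C, then given 5 µM for 1 h, with or without 6 h pretreatment with 10 µM L-buthionine-sulfoximine. Dihydroethidium (20 µM) was then added for 20 min at 37 °C. Cells were washed in PBS and superoxide was viewed by fluorescence microscopy. Menadione served as positive control.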

NIH3T3 = assay: Cytotoxicity against mouse NIH/3T3 cells after 72 hrs by MTT assay; type: cell-based; conditions: NIH3T3, 72 h
HL-60 [8] = assay: Cell cycle arrest in human HL60 cells assessed as accumulation at G2 phase at 0.5 uM after 48 hrs by propidium iodide staining based flow cytometry (reference value: 12.90%); type: functional
Nucleic Acid [9] = assay: Binding affinity to calf thymus DNA assessed as hypochromicity at 25 uM by UV-visible spectrophotometry; type: nucleic-acid assay; conditions: Bos taurus
Method in brief: (§4)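 Absorption spectra were taken in 0.01 M Tris buffer, pH 7.4. Compounds were diluted from DMSO stock to a final 25 µM. Sonicated calf thymus DNA in TE buffer was added at 0–30 µM bp, with concentration set by A260. Shift of λmax (free vs bound) and % hypochromicity were recorded.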

Nucleic Acid [10] = assay: Ratio of proflavine K to compound K for calf thymus DNA by spectrofluorimetry based McGhee von Hippel method; type: nucleic-acid assay; conditions: Bos taurus
HL-60 [11] = assay: Cytotoxicity against human HL60 cells after 48 hrs using trypan blue exclusion staining by DCC method; type: functional, cell-based; conditions: HL-60, 48 h
Method in brief: (§5)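 For trypan blue dye-exclusion direct cell counting, HL-60 cells were seeded at 1 × 10⁵ cells/mL. Compound at 0–10 µM, or 1% DMSO control, was added after 24 h. Viable counts were taken after 24, 48 and 72 h. IC50 (50% inhibition of viability) came from growth curves, as mean ± S.D., n = 3.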

HL-60 [12] = assay: Induction of cell death in human HL60 cells assessed as viable cells at 4 uM after 24 hrs by FDA/PI staining based flow cytometer (reference value: 90.16%); type: functional; conditions: HL-60, 24 h, read-out: Activity
HL-60 [13] = assay: Induction of cell death in human HL60 cells assessed as necrotic cells at 2 uM after 24 hrs by FDA/PI staining based flow cytometer (reference value: 5.87%); type: functional
HL-60 [14] = assay: Drug uptake in human HL60 cells at 5 uM after 4 hrs by Hoechst staining based fluorescence microscopy; type: ADME, cell-based; conditions: hl-60, 4 h
Method in brief: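 HL-60 cells were exposed to 5 µM for 4 h at 37 °C, 5% CO₂, then washed in PBS. Intrinsic blue fluorescence was viewed by optical and fluorescence microscopy. Untreated control cells were stained with Hoechst 33342 (10 µM, 10 min).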

HL-60 [15] = assay: Cytotoxicity against BSO pretreated human HL60 cells assessed as cell viability at 1 uM treated 6 hrs after BSO addition measured after 48 hrs by trypan blue exclusion assay; type: functional, cell-based
Method in brief: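 HL-60 cells were pretreated 6 h with L-buthionine-sulfoximine (10 µM), then exposed to 1.5, 3.0 or 1.0 µM compound for 48 h. Viable cells were counted by trypan blue staining and expressed as percentage of all cells.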

HL-60 [16] = assay: Cell cycle arrest in human HL60 cells assessed as accumulation at S phase at 0.5 uM after 48 hrs by propidium iodide staining based flow cytometry (reference value: 38.96%); type: functional
L1210 [17] = assay: Cytotoxicity against mouse L1210 cells after 72 hrs by MTT assay; type: functional, cell-based; conditions: L1210, 72 h; method in brief: as §1
HL-60 [18] = assay: Induction of cell death in human HL60 cells assessed as early apoptotic cells at 2 uM after 24 hrs by FDA/PI staining based flow cytometer (reference value: 3.96%); type: functional
HL-60 [19] = assay: Induction of cell death in human HL60 cells assessed as necrotic cells at 4 uM after 24 hrs by FDA/PI staining based flow cytometer (reference value: 5.87%); type: functional
HL-60 [20] = assay: Induction of cell death in human HL60 cells assessed as late apoptotic cells at 2 uM after 24 hrs by FDA/PI staining based flow cytometer (reference value: 0.01%); type: functional
Nucleic Acid [21] = assay: Ratio of daunomycin K to compound K for calf thymus DNA by spectrofluorimetry based McGhee von Hippel method; type: nucleic-acid assay; conditions: Bos taurus
Nucleic Acid [22] = assay: Binding affinity to calf thymus DNA assessed as melting temperature at 5 uM at pH 7.1 by thermal denaturation assay; type: nucleic-acid assay; conditions: Bos taurus
[23] = Binding affinity to NAC assessed as second order rate constant at 1 mM at pH 7 after 10 mins by UV-visible spectrophotometry; method in brief: as §2
Nucleic Acid [24] = assay: Binding affinity to calf thymus DNA assessed as intercalation at 26.7 uM by fluorometric titration analysis; type: nucleic-acid assay; conditions: Bos taurus
Method in brief: (§6)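 Fluorescence titration used compound at 26.7 µM in 0.01 M Tris buffer (pH 7.4, 24 °C). ctDNA was added stepwise from 0 to 32 µM bp at 2 µM intervals until spectra stopped changing. Excitation was 384 nm and emission was read at 410–470 nm. Binding constant K was derived by the McGhee–von Hippel method from Scatchard plot data.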

A2780 [25] = assay: Drug uptake in human A2780 cells at 5 uM after 4 hrs by Hoechst staining based fluorescence microscopy; type: ADME, cell-based; conditions: a2780, 4 h
HL-60 [26] = assay: Cell cycle arrest in human HL60 cells assessed as accumulation at sub G0 phase at 1 uM after 48 hrs by propidium iodide staining based flow cytometry (reference value: 1.93%); type: functional
Nucleic Acid [27] = assay: Binding affinity to calf thymus DNA assessed as binding constant by spectrofluorimetry based McGhee von Hippel method; type: nucleic-acid assay; conditions: Bos taurus; method in brief: as §6
HL-60 [28] = assay: Induction of necrosis in human HL60 cells assessed as cell shrinking at 2.5 uM after 24 hrs by propidium iodide staining based fluorescence microscopy; type: functional
HL-60 [29] = assay: Cytotoxicity against human HL60 cells after 48 hrs by MTT assay; type: functional, cell-based; conditions: HL-60, 48 h; method in brief: as §1
HL-60 [30] = assay: Induction of cell death in human HL60 cells assessed as early apoptotic cells at 4 uM after 24 hrs by FDA/PI staining based flow cytometer (reference value: 3.96%); type: functional
HL-60 [31] = assay: Cell cycle arrest in human HL60 cells assessed as accumulation at G1 phase at 1 uM after 48 hrs by propidium iodide staining based flow cytometry (reference value: 48.14%); type: functional
HL-60 [32] = assay: Decrease in intracellular glutathione level in human HL60 cells at 1 uM after 2 to 24 hrs by spectrophotometric analysis; type: functional, cell-based
HL-60 [33] = assay: Cell cycle arrest in human HL60 cells assessed as accumulation at S phase at 1 uM after 48 hrs by propidium iodide staining based flow cytometry (reference value: 38.96%); type: functional
Nucleic Acid [34] = assay: Binding affinity to calf thymus DNA assessed as bathochromic shift at 25 uM by UV-visible spectrophotometry; type: nucleic-acid assay; conditions: Bos taurus; method in brief: as §4
HL-60 [35] = assay: Cell cycle arrest in human HL60 cells assessed as accumulation at sub G0 phase at 0.5 uM after 48 hrs by propidium iodide staining based flow cytometry (reference value: 1.93%); type: functional
[36] = Binding affinity to NAC assessed as second order rate constant at 1 mM at pH 6.5 after 10 mins by UV-visible spectrophotometry; method in brief: as §2
HL-60 [37] = assay: Cell cycle arrest in human HL60 cells assessed as accumulation at G2 phase at 1 uM after 48 hrs by propidium iodide staining based flow cytometry (reference value: 12.90%); type: functional
HL-60 [38] = assay: Cytotoxicity against human HL60 cells after 72 hrs using trypan blue exclusion staining by DCC method; type: functional, cell-based; conditions: HL-60, 72 h; method in brief: as §5
A2780 [39] = assay: Cytotoxicity against human A2780 cells after 72 hrs by MTT assay; type: functional, cell-based; conditions: A2780, 72 h; method in brief: as §1
HL-60 [40] = assay: Induction of cell death in human HL60 cells assessed as late apoptotic cells at 4 uM after 24 hrs by FDA/PI staining based flow cytometer (reference value: 0.01%); type: functional
HL-60 [41] = assay: Induction of cell death in human HL60 cells assessed as viable cells at 2 uM after 24 hrs by FDA/PI staining based flow cytometer (reference value: 90.16%); type: functional; conditions: HL-60, 24 h, read-out: Activity
HL-60 [42] = assay: Cell cycle arrest in human HL60 cells assessed as accumulation at G1 phase at 0.5 uM after 48 hrs by propidium iodide staining based flow cytometry (reference value: 48.14%); type: functional
HL-60 [43] = assay: Induction of oxidative stress in human HL60 cells assessed as superoxide production at 5 uM after 1 hr by DHE dye based fluorescence microscopy; type: functional, cell-based; method in brief: as §3

Work on `COC(=O)/C=C1\S/C(=N\c2c3ccccc3nc3ccccc23)N(c2ccc(Br)cc2)C1=O` yielded a pIC50 (A2780 [1]) of 4.90, a pIC50 (HL-60 [2]) of 5.89 and a Ratio (Nucleic Acid [3]) of 10. For the same compound, the Activity [4] was 2 M⁻¹ s⁻¹, the pIC50 (L1210 [5]) was 5.77 and the Drug uptake (HL-60 [6]) was “Active”. The Activity (HL-60 [7]) was “Active”, the pIC50 (NIH3T3) was 5.46 and the Activity (HL-60 [8]) was 10.56%. It also gave an Activity (Nucleic Acid [9]) of 24.2%, a Ratio (Nucleic Acid [10]) of 10 and a pIC50 (HL-60 [11]) of 5.80. The viability at 4 µM (HL-60 [12]) was 17.8%, the Activity (HL-60 [13]) was 22.87% and the Drug uptake (HL-60 [14]) was “Active”. For the same compound, the Activity (HL-60 [15]) was “Active”, the Activity (HL-60 [16]) was 38.4% and the pIC50 (L1210 [17]) was 5.51. It also gave an Activity (HL-60 [18]) of 68.64%, an Activity (HL-60 [19]) of 62.62% and an Activity (HL-60 [20]) of 0.03%. For the same compound, the Ratio (Nucleic Acid [21]) was 10, the Tm (Nucleic Acid [22]) was 81 °C and the Activity [23] was 9.9 M⁻¹ s⁻¹. For the same compound, the Activity (Nucleic Acid [24]) was “Active”, the Drug uptake (A2780 [25]) was “Active” and the Activity (HL-60 [26]) was 25.85%. For the same compound, the K (Nucleic Acid [27]) was 5.89 ×10⁶ /M, the Activity (HL-60 [28]) was “Active” and the pIC50 (HL-60 [29]) was 5.85. The Activity (HL-60 [30]) was 19.57%, the Activity (HL-60 [31]) was 82.93% and the Activity (HL-60 [32]) was “Active”. For the same compound, the Activity (HL-60 [33]) was 11.99%, the Activity (Nucleic Acid [34]) was “Active” and the Activity (HL-60 [35]) was 21.7%. It also gave an Activity [36] of 3.8 M⁻¹ s⁻¹, an Activity (HL-60 [37]) of 5.08% and a pIC50 (HL-60 [38]) of 6.05. For the same compound, the pIC50 (A2780 [39]) was 5.11, the Activity (HL-60 [40]) was 0.01% and the viability at 2 µM (HL-60 [41]) was 8.46%. For the same compound, the Activity (HL-60 [42]) was 51.04% and the Activity (HL-60 [43]) was “Active”.
